IC50 data for 10 molecules are collected here from ChEMBL document CHEMBL1133863, “Dual neurokinin NK(1)/NK(2) antagonists: N-[(R,R)-(E)-1-arylmethyl-3-(2-oxo-azepan-3-yl)carbamoyl]allyl-N-methyl-3,5-bis(trifluoromethyl)benzamides and 3-[N'-3,5-bis(trifluoromethyl)benzoyl-N-arylmethyl-N'-methylhydrazino]-N-[(R)-2-oxo-azepan-3-yl]propionamides” (Bioorg Med Chem Lett, 2001).

The test concerns the target T1, Substance-K receptor (Homo sapiens, UniProt P21452).
T1 sequence (P21452 whole entry): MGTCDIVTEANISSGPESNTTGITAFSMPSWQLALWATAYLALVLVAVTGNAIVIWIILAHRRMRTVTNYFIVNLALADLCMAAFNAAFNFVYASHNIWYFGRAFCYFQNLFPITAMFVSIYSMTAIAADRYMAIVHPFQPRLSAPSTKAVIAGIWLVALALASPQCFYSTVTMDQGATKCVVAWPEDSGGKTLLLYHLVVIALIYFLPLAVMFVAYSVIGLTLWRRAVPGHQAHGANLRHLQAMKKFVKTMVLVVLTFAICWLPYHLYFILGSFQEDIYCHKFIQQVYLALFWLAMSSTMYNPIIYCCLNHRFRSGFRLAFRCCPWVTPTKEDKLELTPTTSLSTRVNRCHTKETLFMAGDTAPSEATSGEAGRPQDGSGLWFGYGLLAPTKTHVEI
Nature of the test: In vitro binding affinity for Tachykinin receptor 2 of human-CHO cells using 125 I-NKA radioligand. The format is cell-based. The method, boiled down: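 Whole CHO cells stably expressing recombinant human NK2 receptor (3×10^5 per well) incubated 20 min at room temperature with 0.05 nM [125I]-NKA (2200 Ci/mmol) and a range of test concentrations in 20 mM HEPES pH 7.4 with 2 mM MnSO4 and 6 mM MgCl2. Nonspecific binding defined with 50 nM NKA. Rapid filtration, four ice-cold Tricine washes, scintillation counting; triplicate samples.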

Broadly, the IC50 is the point on the concentration scale where inhibition reaches its midpoint. The molecule `CN(C(=O)c1cc(C(F)(F)F)cc(C(F)(F)F)c1)[C@@H](/C=C/C(=O)N[C@@H]1CCCCNC1=O)Cc1cc(Br)c(Br)s1` yielded an IC50 of 26 nM.
`CN(C(=O)c1cc(C(F)(F)F)cc(C(F)(F)F)c1)[C@@H](/C=C/C(=O)N[C@@H]1CCCCNC1=O)Cc1ccc2ccccc2c1` had an IC50 of 60 nM.
Turning to `CN(C(=O)c1cc(C(F)(F)F)cc(C(F)(F)F)c1)N(CCC(=O)N[C@@H]1CCCCNC1=O)Cc1ccc2ccccc2c1`, the IC50 worked out at 55 nM.
In turn, `CN(C(=O)c1cc(C(F)(F)F)cc(C(F)(F)F)c1)[C@@H](/C=C/C(=O)N[C@@H]1CCCCNC1=O)Cc1cc(Cl)c(Cl)s1` came in with an IC50 of 17 nM.
For `CN(C(=O)c1cc(C(F)(F)F)cc(C(F)(F)F)c1)[C@@H](/C=C/C(=O)NC1CCCCCC1)Cc1ccc(Cl)cc1`, the IC50 was 203 nM.
Consider `CN(C(=O)c1cc(C(F)(F)F)cc(C(F)(F)F)c1)N(CCC(=O)N[C@@H]1CCCCNC1=O)Cc1cc(Br)c(Br)s1`, for which the IC50 turned out to be 19.5 nM.
The result for `CN(C(=O)c1cc(C(F)(F)F)cc(C(F)(F)F)c1)[C@@H](/C=C/C(=O)NC1(C(N)=O)CCCCC1)Cc1ccc(Cl)cc1` reads 66 nM.
The result for `CN(C(=O)c1cc(C(F)(F)F)cc(C(F)(F)F)c1)[C@@H](/C=C/C(=O)N[C@@H]1CCCCNC1=O)Cc1cn(C)c2ccccc12` reads 24 nM; that for `CN(C(=O)c1cc(C(F)(F)F)cc(C(F)(F)F)c1)N(CCC(=O)N[C@@H]1CCCCNC1=O)Cc1ccc(Cl)c(Cl)c1`, 5.5 nM.
With `CN(C(=O)c1cc(C(F)(F)F)cc(C(F)(F)F)c1)[C@@H](/C=C/C(=O)N[C@@H]1CCCCNC1=O)Cc1ccc(Cl)c(Cl)c1` [DNK333] the figure was 5.5 nM.
